Experimental findings from ChEMBL document CHEMBL1157983, “Novel labdane diterpenes from the insecticidal plant hyptis spicigera1” (1999) are described below.

In brackets after ≈: the same amount, converted by molar mass. Activity calls are given as the source filed them. No cut-off for these calls is given here.

One experiment deals with Ostrinia nubilalis. Briefly: Insecticidal activity against Ostrinia nubilalis larvae after 4 to 6 days. It is filed as functional, organism-based. In outline:
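Samples were dissolved in 95% EtOH and mixed into agar-based meridic diet at final 5, 50 and 100 ppm. European corn borer larvae were reared on it at 25 °C, about 80% RH, with a 16:8 light:dark cycle. Mortality and larval weight were recorded every 4-6 days over the growth period. ANOVA with Tukey's multiple range test.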

Experiment [1] relates to KB. Briefly: Cytotoxicity against human KB cells up to 20 ug/mL after 72 hrs by SRB assay. It is filed as functional, cell-based. The method, boiled down:
(§1)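 KB (nasopharyngeal) and HCT-15 (colon) lines kept in RPMI 1640 with 10% FBS at 37 °C, 5% CO2. Log-phase cells were exposed in triplicate to 0.16-20 µg/mL of sample for 72 h. Cell density was read by sulforhodamine staining. ED50 (50% growth inhibition versus control) was estimated from a semilog plot of concentration against percent viable cells. Ellipticine served as positive control.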
(In general: In SRB staining, fixed cells bind dye roughly in proportion to their protein.)

Experiment [2] relates to HCT-15. Briefly: Cytotoxicity against human HCT-15 cells at 20 ug/mL after 72 hrs by SRB assay. It is filed as functional, cell-based.
For experiment [3], the system named is KB. Briefly: Cytotoxicity against human KB cells after 72 hrs by SRB assay. It is filed as functional. The note with it: read-out: ED50 (the source's name). In outline:
as §1

The test system of experiment [4] is HCT-15. Put plainly: Cytotoxicity against human HCT-15 cells after 72 hrs by SRB assay. The note with it: HCT-15, 72 h, read-out: ED50 (the source's name). It is filed as functional. The method, boiled down:
as §1

With `C=C1[C@H](O)C[C@H]2[C@@](C)(COC(C)=O)C[C@H](O)C[C@]2(C)[C@H]1CC/C(C)=C\COC(C)=O`, the outcome with Ostrinia nubilalis was Active. The outcome with KB [1] and in the experiment on HCT-15 [2] was inactive.
Regarding `C=C1[C@H](O)C[C@H]2[C@@](C)(COC(C)=O)C[C@H](O)C[C@]2(C)[C@H]1CCC(C)=O`, the result in the experiment with KB [1] and in the experiment with HCT-15 [2] was inactive.
With `C=C1[C@H](O)C[C@H]2[C@@](C)(COC(C)=O)CC(=O)C[C@]2(C)[C@H]1CC/C(C)=C\CO`, the EC50 in the experiment on KB [3] and in the experiment on HCT-15 [4] was 11 µg/mL (≈ 29.1 µM) each time.
In the case of `C=C1[C@H](O)C[C@H]2[C@@](C)(COC(C)=O)C[C@H](O)C[C@]2(C)[C@H]1CC/C(C)=C\C=O`, the EC50 in the experiment on KB [3] and in the experiment on HCT-15 [4] was 11 µg/mL (≈ 29.1 µM) in each case.
Regarding `Cc1c2ccncc2c(C)c2c1[nH]c1ccccc12` [ELLIPTECINE], the EC50 in the experiment with KB [3] amounted to 0.1 µg/mL (≈ 0.406 µM); with HCT-15 [4], 0.17 µg/mL (≈ 0.69 µM).
Turning to `C=C1[C@H](OC(C)=O)C[C@H]2[C@@](C)(COC(C)=O)C[C@H](O)C[C@]2(C)[C@H]1CC/C(C)=C\COC(C)=O`, the outcome with KB [1] and with HCT-15 [2] was inactive.
As for `C=C1[C@H](O)C[C@H]2[C@@](C)(COC(C)=O)C[C@H](O)C[C@]2(C)[C@H]1CC/C(C)=C\CO`, the EC50 amounted to 19.4 µg/mL (≈ 51 µM) with KB [3] and 8.7 µg/mL (≈ 22.9 µM) with HCT-15 [4].
Take `C=C1[C@H](O)C[C@@H]2[C@](C)(CO)C[C@@H](O)C[C@@]2(C)[C@H]1CC/C(C)=C\CO`: the outcome in the experiment on KB [1] and in the experiment with HCT-15 [2] was inactive.
